A word on the IC50: it is the concentration needed to halve the response being measured. What is called inhibition is how much of the control response was suppressed.

Drawing on ChEMBL document CHEMBL5154731, “Synthetic methodology-enabled discovery of a tunable indole template for COX-1 inhibition and anti-cancer activity” (Bioorg Med Chem, 2022), this text covers IC50, Activity and inhibition for 5 molecules.

SMILES strings stand for the structures. The source made the active and inactive calls. No cut-off for these calls is given here.

Data set [1] can be described thus: Cytotoxicity against African green monkey Vero cells assessed as reduction in cell viability measured after 72 hrs by MTS assay. It counts as toxicity, cell-based. To be noted: African green monkey (Chlorocebus sabaeus). Summed up:
(§1)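 Cells seeded at 2000 to 4500/well on day 1. Next day, treated 72 h with drug at 2.5 to 500 μM from a 1% DMSO solution in medium (DMSO control), each in triplicate. All with 10% FBS. MTS reagent added for 2.5–3 h at 37 °C, absorbance at 490 nm; eight points averaged per concentration.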
In general terms: Tetrazolium dyes change colour on reduction, which living cells bring about.

Data set [2] relates to HepG2. Put plainly: Induction of apoptosis in human HepG2 cells assessed as up regulation of Bax expression at 75 uM measured after 20 hrs by Western blot analysis. It counts as functional, cell-based. Summed up: (§2)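 Hep-G2 (1 × 10^6/well) plated 48 h before treatment, then exposed 20 h to 0.1% DMSO solutions of compound (DMSO control). Cells washed in PBS and lysed in RIPA; 20–40 μg protein run on 4–20% gel at 150 V for 65 min, transferred to PVDF, blocked in 5% BSA. Probed overnight for cleaved and pro-caspase, Bcl-xL, Bcl-2, Bax and actin, then IRDye secondaries 1 h, with fluorescence quantification.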
For orientation: Immunoblotting shows a protein as a band on a membrane.

Data set [3] deals with HepG2. Nature of the data set: Induction of apoptosis in human HepG2 cells assessed as increase in cleaved caspase-3 level at 75 uM measured after 20 hrs by Western blot analysis. Type of data set: functional, cell-based. Put shortly: as §2
A further data set relates to MDA-MB-231. Put plainly: Cytotoxicity against human MDA-MB-231 cells assessed as reduction in cell viability measured after 72 hrs by MTS assay. The note with it: MDA-MB-231, 72 h. It counts as functional, cell-based. Summed up:
as §1

Data set [4] deals with HepG2. Nature of the data set: Induction of apoptosis in human HepG2 cells assessed as increase in ratio of Bax/Bcl-2 expression at 75 uM measured after 20 hrs by Western blot analysis. It counts as functional, cell-based. Put shortly: as §2
A further data set relates to A549. Put plainly: Cytotoxicity against human A549 cells assessed as reduction in cell viability measured after 72 hrs by MTS assay. It counts as functional, cell-based. To be noted: A549, 72 h. Put shortly: as §1
A further data set has as its system LNCaP. Put plainly: Cytotoxicity against human LNCaP cells over expressing androgen receptor F876L mutant assessed as reduction in cell viability measured after 72 hrs by MTS assay. It counts as functional, cell-based. Put shortly: as §1
The test system of data set [5] is HepG2. Put plainly: Down regulation of AR expression in human HepG2 cells at 75 uM measured after 20 hrs by Western blot analysis. It counts as functional, cell-based.
In the next data set the test system is HeLa. Nature of the data set: Cytotoxicity against human HeLa cells assessed as reduction in cell viability measured after 72 hrs by MTS assay. Type of data set: functional, cell-based. Put shortly:
as §1

A further data set deals with MCF7. Put plainly: Cytotoxicity against human MCF7 cells assessed as reduction in cell viability measured after 72 hrs by MTS assay. Type of data set: functional, cell-based. The note with it: MCF7, 72 h. Put shortly: as §1
Data set [6] deals with HepG2. Nature of the data set: Induction of apoptosis in human HepG2 cells assessed as decrease in Bcl-2 expression at 75 uM measured after 20 hrs by Western blot analysis. Type of data set: functional, cell-based. Put shortly: as §2
The test system of data set [7] is HepG2. Put plainly: Cytotoxicity against human HepG2 cells assessed as reduction in cell viability measured after 72 hrs by MTS assay. It counts as functional, cell-based. To be noted: HepG2, 72 h. Put shortly:
as §1

The test system of data set [8] is HepG2. Put plainly: Cell cycle arrest in human HepG2 cells assessed as increase in cell accumulation at G1/G0 phase at 100 uM measured after 24 to 48 hrs by propidium iodide staining based FACS analysis. Type of data set: functional. The note with it: time 24-48 hrs. Put shortly:
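Hep-G2 grown to 70% confluence in 10-cm dishes, treated in 0.1% DMSO medium for 24 or 48 h (0.1% DMSO control). Floating and trypsinized cells pooled, washed in PBS, fixed overnight at –20 °C in 70% ethanol, then 200 μg/mL RNase A for 30 min and 100 μg/mL propidium iodide for 30 min at room temperature. DNA content read by flow cytometry; two independent experiments in duplicate.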
On the technique in general: A flow cytometer gives signals particle by particle.

A further data set has as its system DU-145. Put plainly: Cytotoxicity against human DU-145 cells assessed as reduction in cell viability measured after 72 hrs by MTS assay. Type of data set: functional, cell-based. The note with it: DU-145, 72 h. Put shortly:
as §1

Data set [9] concerns HepG2. Nature of the data set: Induction of apoptosis in human HepG2 cells assessed as down regulation of Bcl-xl expression at 75 uM measured after 20 hrs by Western blot analysis. It counts as functional, cell-based. Summed up:
as §2

A further data set deals with Vero. Nature of the data set: Cytotoxicity against African green monkey Vero cells assessed as reduction in cell viability at 2.5 to 500 uM measured after 72 hrs by MTS assay. It counts as toxicity, cell-based. To be noted: chlorocebus sabaeus, dose 2.5-500 µM. Summed up:
as §1

For data set [10], the target named is T1, Prostaglandin G/H synthase 1 (Ovis aries) (UniProt P05979).
T1 sequence (whole entry): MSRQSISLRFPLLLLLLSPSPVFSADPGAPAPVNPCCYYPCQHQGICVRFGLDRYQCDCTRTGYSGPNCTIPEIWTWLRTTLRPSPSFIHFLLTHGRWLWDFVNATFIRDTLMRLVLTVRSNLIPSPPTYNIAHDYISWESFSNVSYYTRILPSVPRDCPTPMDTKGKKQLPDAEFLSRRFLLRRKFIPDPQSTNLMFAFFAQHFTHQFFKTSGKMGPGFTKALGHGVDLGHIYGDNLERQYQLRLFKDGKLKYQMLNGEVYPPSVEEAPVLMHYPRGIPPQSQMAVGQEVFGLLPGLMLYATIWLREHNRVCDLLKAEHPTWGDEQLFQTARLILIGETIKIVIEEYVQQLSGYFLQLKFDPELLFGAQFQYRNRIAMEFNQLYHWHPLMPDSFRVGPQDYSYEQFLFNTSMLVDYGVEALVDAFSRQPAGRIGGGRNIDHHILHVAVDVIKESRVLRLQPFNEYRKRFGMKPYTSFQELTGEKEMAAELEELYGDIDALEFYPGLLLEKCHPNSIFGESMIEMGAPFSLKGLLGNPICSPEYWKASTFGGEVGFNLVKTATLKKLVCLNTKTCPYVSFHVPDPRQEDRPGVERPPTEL
Nature of the data set: Inhibition of full-length ovine COX-1 at 50 uM using arachidonic acid as substrate preincubated for 5 mins followed by substrate addition and measured after 2 mins by colorimetry relative to control. The note with it: time 7.0 min.

The target of data set [11] is T2, Prostaglandin G/H synthase 1 (Ovis aries, UniProt P05979).
T2 sequence (P05979 whole entry): T1 sequence (whole entry)
Nature of the data set: Inhibition of full-length ovine COX-1 using arachidonic acid as substrate preincubated for 5 mins followed by substrate addition and measured after 2 mins by colorimetry.

Data set [12] deals with T1, Prostaglandin G/H synthase 1 (Ovis aries). Put plainly: Inhibition of full-length ovine COX-1 at 5 uM using arachidonic acid as substrate preincubated for 5 mins followed by substrate addition and measured after 2 mins by colorimetry relative to control. The note with it: time 7.0 min.

Take `Cc1ccc(-c2cc(C(F)(F)F)nn2-c2ccc(S(N)(=O)=O)cc2)cc1` [CELECOXIB]: the IC50 at 72 h in data set [1] is 60.6 µM. The result in the data set with HepG2 [2], with HepG2 [3], in the data set with HepG2 [4], in the data set with HepG2 [5], with HepG2 [6] and in the data set with HepG2 [8] was Active. For the same molecule, the outcome in the data set with HepG2 [9] was Active. In addition, the IC50 in the data set with MDA-MB-231 amounted to 69.6 µM; in the data set with A549, 57.9 µM; with LNCaP it was 16.4 µM; in the data set on HeLa, 58.2 µM; in the data set with MCF7 it was 64.2 µM; with HepG2 [7] it was 58.2 µM. For the same molecule, the IC50 in the data set on DU-145 came out at 59.3 µM.

On to `COc1ccc2c(C(=O)O)cn(C)c2c1C(=O)OCC(F)(F)F`, for which the Activity entry with Vero is on record as “Non-Toxic”.

As to `COc1ccc2c(CO)cn(C)c2c1C(=O)NCC(F)(F)F`, the half-maximal inhibitory concentration (IC50) at 72 h in [1] is 229 µM. The inhibition in data set [10] and in data set [12] was under 20% in each case. The IC50 came out at 253 µM with MDA-MB-231; 85.8 µM in [11]; 164 µM with A549; 99 µM in the data set on LNCaP; 110 µM with HeLa; 273 µM in the data set on MCF7. The figures for the IC50 with HepG2 [7] and with DU-145 were 58.2 µM and 144 µM, respectively.

For the molecule `COc1ccc2c(Cc3cn(C)c4c(C(=O)OCC(F)(F)F)c(OC)ccc34)cn(C)c2c1C(=O)OCC(F)(F)F`, the figures for the inhibition in [10] and in [12] were 22.9% and under 20%, respectively. Moreover, in the data set with Vero, the Activity result is “Non-Toxic”.

On to `COc1ccc2c(Cc3cn(C)c4c(C(=O)NCC(F)(F)F)c(OC)ccc34)cn(C)c2c1C(=O)NCC(F)(F)F`, for which the inhibition in data set [10] and in data set [12] was under 20% in each case. In addition, the Activity result with Vero is “Non-Toxic”.
